Data: paper PMC4079331 (Journal of Medicinal Chemistry, 2014)
One block for each molecule: values may come before it.

Experiments:
[1] = tested on: CLL1 (CLL patient cell line); assay: In vitro cytotoxicity against primary CLL patient cells CLL1; format: cell-based, human; details: read-out: antitumor EC50 CLL1; Table 3; SE ±0.01 μM
[2] = tested on: CLL2 (CLL patient cell line); assay: In vitro cytotoxicity against primary CLL patient cells CLL2; format: cell-based, human; details: for EC50: read-out: antitumor EC50 CLL2, Table 3, SE ±0.01 μM
[3] = tested on: JVM-2 (ATCC leukemia cell line); assay: In vitro cytotoxicity against JVM-2; format: cell-based; details: read-out: antitumor EC50 JVM-2; Table 3; SE ±0.01 μM
HeLa cell line = assay: HeLa cell viability by the MTT method; format: cell-based; details: read-out: antitumor EC50 HeLa; Table 3; SE ±0.01 μM
CLL patient cells = assay: In vitro activity against CLL patient cells, summary statements over cell lines; format: cell-based, human; details: for in vitro activity against CLL patient cells: result in words
Outline: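 Primary CLL cells from consented patients, cultured in RPMI with 10% FBS and test compound at designated concentrations for 48 h (37 °C, 5% CO2). Viability is the DiOC6+/PI− fraction relative to untreated or vehicle control. EC50 and SE come from dose–response curves.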

[4] = Stability in mouse plasma; format: in vitro ADME; details: female, BALB/c, mouse plasma (pooled)
Outline: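 Test compound at 50 μM final (1% DMSO) in pooled plasma from female BALB/c mice or human AB serum. Incubated at 37 °C with gentle agitation. Samples taken at 0, 0.5, 1, 2, 8, 18 and 24 h. Proteins precipitated with CH3CN, vortexed and centrifuged (3000g, 10 min, room temperature); supernatant analysed by LCMS. Run in triplicate.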

[5] = Nonspecific protein binding, from recovery out of plasma and serum; format: in vitro ADME; details: result in words
Outline: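 Test compound at 50 μM final (1% DMSO) in pooled female BALB/c mouse plasma or serum, or in human AB serum, incubated at 37 °C with gentle agitation. Aliquots taken at 0, 0.5, 1, 2, 8, 18 and 24 h were precipitated with CH3CN and centrifuged at 3000g for 10 min; supernatants were quantified by LCMS. Run in triplicate.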

[6] = Phase I metabolism in mouse microsomes; format: in vitro ADME; details: 1 h incubation, 100 μM, NADPH
Outline: (§1)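 Mouse or human microsomes (5 mg/mL protein final) in 0.1 M sodium phosphate pH 7.4 with 100 μM test compound (DMSO <1%), preincubated 5 min at 37 °C. Started with 1 mM NADPH and run 60 min at 37 °C. Stopped with MeOH and centrifuged; supernatant analysed by LCMS. Controls: zero time, no NADPH, boiled microsomes, and 7-ethoxycoumarin as CYP substrate.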

[7] = Phase I metabolism in human microsomes; format: in vitro ADME; details: 1 h incubation, 100 μM, NADPH
Outline: as §1

[8] = Phase II glucuronidation in mouse S9 fractions; format: in vitro ADME
[9] = Phase II glucuronidation in human S9 fractions; format: in vitro ADME
[10] = tested on: KB nasopharyngeal tumor cells; details: in vitro cultured cells; from the literature, reference not given; cited from earlier work
CLL = details: read-out: EC50 against CLL; p53-independent activity; cited from earlier work

Molecule: O-Methyl-agelastatin A [4b]
EC50 [1]: 867 µM
EC50 [2]: 28.8 µM
EC50 [3]: 429 µM
EC50 (HeLa cell line): 91.4 µM

Molecule: CN1C(=O)N[C@H]2[C@@H]3NC(=O)c4cc(Cl)c(Cl)n4[C@@H]3C[C@]21O [1e, 13-Debromo-13,14-dichloro-agelastatin A]
in vitro activity against CLL patient cells (CLL patient cells): nanomolar

Molecule: CN1C(=O)N[C@H]2[C@@H]3NC(=O)c4ccc(I)n4[C@@H]3C[C@]21O [1g, 13-Debromo-13-iodo-agelastatin A]
in vitro activity against CLL patient cells (CLL patient cells): nanomolar

Molecule: CN1C(=O)N[C@H]2[C@@H]3NC(=O)c4ccc(C#N)n4[C@@H]3C[C@]21O [1n, 13-Debromo-13-cyano-agelastatin A]
in vitro activity against CLL patient cells (CLL patient cells): nanomolar

recovery at 24 h, 50 μM [4]: 65 to 90%
nonspecific protein binding [5]: relatively low
metabolism by cytochrome P450 enzymes, recovery from supernatant (LCMS) [6]: quantitative recovery
metabolism by cytochrome P450 enzymes, recovery from supernatant (LCMS) [7]: quantitative recovery
Molecule: CN1C(=O)N[C@H]2[C@@H]3NC(=O)c4ccc(C(F)(F)F)n4[C@@H]3C[C@]21O [1j, 13-Debromo-13-trifluoromethyl-agelastatin A]
in vitro activity against CLL patient cells (CLL patient cells): nanomolar

metabolism by cytochrome P450 enzymes, recovery from supernatant (LCMS) [6]: near quantitative recovery
metabolism by cytochrome P450 enzymes, recovery from supernatant (LCMS) [7]: near quantitative recovery
Molecule: CN1C(=O)N[C@H]2[C@@H]3NC(=O)c4cccn4[C@@H]3C[C@]21O [1p, 13-Debromo-agelastatin A]
loss of activity on removal of Br from C-13 ([2]; compared with 1a): 25 fold

Molecule: CN1C(=O)N[C@H]2[C@@H]3NC(=O)c4ccc(Cl)n4[C@@H]3C[C@]21O [1d, 13-Debromo-13-chloro-agelastatin A]
in vitro activity against CLL patient cells (CLL patient cells): nanomolar

Molecule: CN1C(=O)N[C@H]2[C@@H]3NC(=O)c4ccc(Br)n4[C@@H]3C[C@]21O [1a, (−)-Agelastatin A]
EC50 (CLL patient cells; read-out: EC50, CLL activity, range over the cell lines tested): 0.11 to 0.31 µM
nonspecific protein binding [5]: relatively low
metabolism by cytochrome P450 enzymes, recovery from supernatant (LCMS) [6]: quantitative recovery
metabolism by cytochrome P450 enzymes, recovery from supernatant (LCMS) [7]: quantitative recovery
formation of glucuronides [8]: No formation of glucoronides was detected
formation of glucuronides [9]: No formation of glucoronides was detected
IC50, growth of KB nasopharyngeal tumor cells [10]: 0.5–1 μg mL^–1
EC50 (CLL): 0.06 to 0.1 µM

Molecule: O-(2′-Methoxyethyl)-agelastatin A [4c]
EC50 [2]: 9.39 µM
EC50 [3]: 21.1 µM

metabolism by cytochrome P450 enzymes, recovery from supernatant (LCMS) [6]: metabolized
metabolism by cytochrome P450 enzymes, recovery from supernatant (LCMS) [7]: metabolized
Molecule: CCOc1ccc2ccc(=O)oc2c1 [7-ethoxycoumarin, reference compound]
